Data on seven compounds can be found in ChEMBL document CHEMBL4130352, “Ciprofloxacin-nitroxide hybrids with potential for biofilm control” (Eur J Med Chem, 2017).

Each structure is given as a SMILES string. Values after ≈ are worked out from the molar mass of the structure shown. Active and inactive are the calls of the source. No cut-off for these calls is given here.

For data set [1], the system named is Pseudomonas aeruginosa. The data set is described as follows: Effect on Pseudomonas aeruginosa PA14 assessed as dead cells at 20 uM preincubated for 24 hrs measured after 2 hrs (reference value: 4%). In kind it is organism-based.
In a further data set the test system is HEK293. Nature of the data set: Cytotoxicity against HEK293 cells assessed as reduction in cell viability at 5 to 40 uM after 24 hrs by LDH release assay. As to conditions: human, hek293, 24 h. In kind it is cell-based. The gist of the method: (§1)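 HEK 293 and RD cells were grown in DMEM with 10% FBS at 37°C, 5% CO2, and seeded the day before at 50,000 (HEK 293) or 20,000 (RD) cells per well. Compounds (5 mM DMSO stock) were added at 5–40 μM for 24 h, with 0.8% DMSO in all wells. LDH release was normalised to untreated cells and 3 h lysis-buffer controls. Run in triplicate.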
(LDH leaks from cells whose membrane has failed.)

In data set [2] the test system is Pseudomonas aeruginosa. Nature of the data set: Inhibition of planktonic growth of Pseudomonas aeruginosa PA14 after 24 hrs by broth microdilution method. In kind it is organism-based. The settings on record: in vitro. The gist of the method:
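Broth microdilution in polypropylene microtiter plates. Compounds added as DMSO solutions, inoculum 5×10^5 CFU/mL final, incubated 37 °C for 24 h. MIC taken as the lowest concentration with no visible growth.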

The subject of data set [3] is Pseudomonas aeruginosa. Nature of the data set: Antibiofilm activity against Pseudomonas aeruginosa PA14 assessed as dispersion of bacteria from biofilms at 20 uM after 2 to 3 hrs. In kind it is functional, organism-based. The gist of the method:
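PA14 biofilms grown 2 days in flow cells at 37°C, then exposed to 20 μM compound. Dispersed cells were collected from chamber effluent at set times, plated on Pseudomonas Isolation Agar and incubated at 37°C. CFU/mL was counted the next day, and fold-change in dispersed viable cells was calculated against untreated PA14 effluent.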

The subject of data set [4] is Pseudomonas aeruginosa. The data set is described as follows: Antibiofilm activity against Pseudomonas aeruginosa PA14 assessed as removal of biomass at 20 uM preincubated for 24 hrs measured after 2 hrs by SYTO/propidium iodide double-staining-based confocal laser scanning microscopic analysis relative to control. It is filed as functional.
Data set [5] deals with Pseudomonas aeruginosa. The data set is described as follows: Antibiofilm activity against Pseudomonas aeruginosa PA14 assessed as total live biofilm biomass eradication at 20 uM preincubated for 24 hrs measured after 2 hrs by SYTO/propidium iodide double-staining-based confocal laser scanning microscopic analysis relative to control. It is filed as functional.
Another data set relates to RD. Nature of the data set: Cytotoxicity against human RD cells assessed as reduction in cell viability at 5 to 40 uM after 24 hrs by LDH release assay. In kind it is cell-based. The gist of the method:
as §1

The test system of data set [6] is Pseudomonas aeruginosa. Nature of the data set: Inhibition of planktonic growth of Pseudomonas aeruginosa PA14 assessed as reduction of colony forming units after 24 hrs. In kind it is organism-based. Put shortly: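 Overnight PA14 cultures were diluted 1:100 with or without compound (0–160 μM) and incubated 24 h. Samples were then 10-fold serially diluted and plated on LB agar, grown overnight at 37°C, and CFU were counted.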

The test system of data set [7] is Pseudomonas aeruginosa. The data set is described as follows: Antibiofilm activity against Pseudomonas aeruginosa PA14 assessed as dispersion of bacteria from biofilms at 20 uM after 18.5 hrs relative to control. It is filed as functional. Put shortly: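 PA14 biofilms pre-grown 2 days at 37°C in flow cells, then treated with 20 μM compound. Dispersed cells collected from chamber effluent at set times, plated on Pseudomonas Isolation Agar at 37°C, counted next day as CFU/mL. Fold change in viable dispersed cells calculated against untreated PA14 biofilms.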

Data set [8] deals with Pseudomonas aeruginosa. The data set is described as follows: Antibiofilm activity against Pseudomonas aeruginosa PA14 assessed as removal of mature biofilm at 40 uM preincubated for 24 hrs measured after 2 hrs by SYTO/propidium iodide double-staining-based confocal laser scanning microscopic analysis relative to control. In kind it is functional.

As to `CC1(C)CC(C(=O)N2CCN(c3cc4c(cc3F)c(=O)c(C(=O)O)cn4C3CC3)CC2)CC(C)(C)N1[O]`, the Activity is recorded as 6% in the data set on Pseudomonas aeruginosa [1]; “Non-Toxic” in the data set on HEK293; 37% with Pseudomonas aeruginosa [4]; 41% in the data set on Pseudomonas aeruginosa [5]; “Non-Toxic” in the data set with RD. In the data set on Pseudomonas aeruginosa [2], this compound had an MIC of 312 µM (≈ 160 µg/mL). Also, in the data set with Pseudomonas aeruginosa [3], the outcome was Active.
As to `CON1C(C)(C)c2ccc(C(=O)N3CCN(c4cc5c(cc4F)c(=O)c(C(=O)O)cn5C4CC4)CC3)cc2C1(C)C`, the Activity with Pseudomonas aeruginosa [1] was 2%; in the data set with HEK293, “Non-Toxic”; with Pseudomonas aeruginosa [4], 53%; in the data set on Pseudomonas aeruginosa [5], 54%; in the data set on RD, “Non-Toxic”. The results for the MIC against Pseudomonas aeruginosa [2] and with Pseudomonas aeruginosa [6] were more than 284 µM and more than 160 µM, respectively.
With `CC1(C)CC(C(=O)N2CCN(c3cc4c(cc3F)c(=O)c(C(=O)O)cn4C3CC3)CC2)C(C)(C)N1[O]` (stereo not drawn), the results for the Activity in the data set with Pseudomonas aeruginosa [1], with Pseudomonas aeruginosa [4] and in the data set with Pseudomonas aeruginosa [5] were 0%, 67% and 67%, respectively. Also, the MIC in the data set with Pseudomonas aeruginosa [2] was found to be 160 µM (≈ 79.9 µg/mL).
As for `CON1C(C)(C)CC(C(=O)N2CCN(c3cc4c(cc3F)c(=O)c(C(=O)O)cn4C3CC3)CC2)CC1(C)C`, the Activity is reported as 16% in the data set on Pseudomonas aeruginosa [1]; “Non-Toxic” in the data set on HEK293; 17% in the data set on Pseudomonas aeruginosa [4]; 30% in the data set on Pseudomonas aeruginosa [5]; “Non-Toxic” in the data set on RD. For the same compound, in the data set with Pseudomonas aeruginosa [2], the MIC is more than 303 µM. Further, in the data set on Pseudomonas aeruginosa [7], the “fold change (FC)” value came out at 0.
With `CC1(C)CC(N2CCN(c3cc4c(cc3F)c(=O)c(C(=O)O)cn4C3CC3)CC2)CC(C)(C)N1[O]`, the Activity in the data set with Pseudomonas aeruginosa [1] is recorded as 50%; in the data set on Pseudomonas aeruginosa [5] it was 80%; in the data set with Pseudomonas aeruginosa [8], “<=95%”.
For `CON1C(C)(C)CC(C(=O)N2CCN(c3cc4c(cc3F)c(=O)c(C(=O)O)cn4C3CC3)CC2)C1(C)C` (stereo not drawn), the Activity in the data set on Pseudomonas aeruginosa [1] is 9%; in the data set with Pseudomonas aeruginosa [4] it was 24%; in the data set with Pseudomonas aeruginosa [5] it was 31%. Also, in the data set on Pseudomonas aeruginosa [2], the MIC was 311 µM (≈ 160 µg/mL).
In the case of `O=C(O)c1cn(C2CC2)c2cc(N3CCNCC3)c(F)cc2c1=O` [CIPROFLOXACIN], in the data set with Pseudomonas aeruginosa [2], the MIC came to 0.5 µM (≈ 0.166 µg/mL).
